Measured values taken from PubChem BioAssay AID1027 (Sanford-Burnham Center for Chemical Genomics, 2008).
The campaign covered roughly 200,000 compounds. Fewer than 10 were called active.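 Rule for the calls: active = luciferase activation factor, scaled between plate controls, of at least 2 with compound at 10 µM; inactive = the rest.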 Only a sample is shown.

Molecular target: Luciferin 4-monooxygenase (Photinus pyralis) (UniProt P08659)
Test: FLuc activators, initial screening, artefact control for FLuc-dependent activation tests, biochemical, ATPlite luminescence (AID 1027)
Conditions: ATPlite luciferase biochemical, 10 min, at 10 µM, stronger effect = higher value, 0 = ATP-free wells, 1 = DMSO control
In short: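 Assay system – cell-free luciferase reagent · Medium – PBS-based ATP solution · Dosing – test compounds dosed from 2 mM stocks in 100% DMSO · Timing – 10 min, room temperature · Technique – light output (luminescence) · Measure – luminescence gain marking luciferase activators · Controls – No-ATP low control, compound-free enzyme-plus-ATP high control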

Sequence of Luciferin 4-monooxygenase (Photinus pyralis) (P08659 whole entry, looked up): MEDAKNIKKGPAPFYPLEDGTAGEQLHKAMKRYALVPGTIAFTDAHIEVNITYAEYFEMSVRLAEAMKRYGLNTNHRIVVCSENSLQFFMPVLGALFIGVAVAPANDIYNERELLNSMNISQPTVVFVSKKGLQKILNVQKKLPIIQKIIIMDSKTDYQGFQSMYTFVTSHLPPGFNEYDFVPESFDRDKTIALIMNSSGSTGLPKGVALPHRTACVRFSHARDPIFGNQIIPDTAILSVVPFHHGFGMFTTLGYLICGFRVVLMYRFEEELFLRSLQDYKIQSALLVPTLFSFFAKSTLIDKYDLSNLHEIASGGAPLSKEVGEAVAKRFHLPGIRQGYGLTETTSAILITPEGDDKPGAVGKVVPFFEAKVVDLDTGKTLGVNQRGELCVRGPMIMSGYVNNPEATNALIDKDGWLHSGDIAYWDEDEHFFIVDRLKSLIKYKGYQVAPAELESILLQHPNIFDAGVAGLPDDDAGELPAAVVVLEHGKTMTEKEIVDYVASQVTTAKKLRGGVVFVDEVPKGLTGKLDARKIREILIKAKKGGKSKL

Activation factor, inactive:
CCO[C@H]1OC(C(=O)N2CCCCCCC2)=C[C@@H](c2ccc(C(F)(F)F)cc2)[C@@H]1CCCO 1.1
Cc1nn(Cc2ccc(F)cc2)c(C)c1NC(=O)c1cccnc1Cl 1.1
O=C(CCN1C(=O)c2ccccc2C1=O)C1=NN[C@@H]2C(=O)N(c3ccc(F)cc3)C(=O)[C@H]12 1
CCOc1ccc(-c2ccc(SCC(=O)N3CCOCC3)nn2)cc1 0.2
Cc1scc(C(=O)NNC(=S)NCC(C)C)c1C 1
CCCn1nc(C(=O)N2CCCc3ccccc32)c2ccccc2c1=O 1.1
Cc1ccc2cc(CCNC(=O)c3ccc4c(c3)OCO4)c(=O)[nH]c2c1 1.1
COc1ccc2oc(=O)c(C(=O)NCc3ccccn3)cc2c1 0.9
Cc1ccc2c(c1)C1CN(C)CCC1N2C(=O)c1ccccc1NS(=O)(=O)c1ccc(F)cc1C (stereo not given) 1.1
CCOc1ccc(CCNC(=O)C2=C(C)C(=O)OC23CCC(C)CC3)cc1OCC (stereo not given) 1.1
COc1ccc(NS(=O)(=O)c2ccc(O)c(C(=O)OCC(=O)NC3CCCCC3)c2)cc1 1.1
Cc1cccc(N=Nc2c(O)[nH]c3ccc(F)cc23)c1 0.9
NC1=NC(=O)C(Cc2cccc(Cl)c2)S1 (stereo not given) 1
CN(C)c1ccnc(Nc2ccc(F)cc2)c1C#N 1
COc1ccc(NC(=O)N2CCCC(c3nc(-c4ccc(F)cc4)no3)C2)cc1 (stereo not given) 1
CN1CCN(c2ccc(NC(=O)c3ccc4c(c3)[nH]c(=O)n4Cc3ccc(F)cc3)cc2)CC1 1
COc1ccc(NC(=O)CN2C(=O)C(c3ccccc3)=NC23CCCCCC3)cc1OC 1
CC(NC(=O)COC(=O)c1ccc(Cl)cc1O)c1ccc(F)cc1 (stereo not given) 1
CCOc1cccc(OCCCOc2cccc3cccnc23)c1 1
S=c1[nH]nc(NCCc2ccccc2)s1 0.9
COc1ccc(C(=O)N2CCC(C(=O)Nc3ccc(C)cc3)CC2)cc1 1
COc1cccc(/C=C2\SC(=N)N(c3ccc(F)cc3)C2=O)c1 1.1
O=[N+]([O-])/C(N=Nc1ccccc1)=N\Nc1ccccc1 1.1
COc1ccc(CC(=O)N[C@@H](CCSC)c2nc3ccccc3[nH]2)cc1 1.1
O=C(NCc1ccccn1)c1cc(Br)ccc1Cl 1
CC1CCN(c2ccc(C(=O)Nc3nnc(C4CC4)s3)cc2[N+](=O)[O-])CC1 1
Cc1cccc(N2C(=O)CC(SC(N)=Nc3ccccc3)C2=O)c1 (stereo not given) 1.1
COc1cc(/C=C/CO)cc(OC)c1O[C@@H]1O[C@H](CO)[C@@H](O)[C@H](O)[C@H]1O 1
Cc1ccc2[nH]cc(CCCN3C(=O)c4ccccc4C3=O)c2c1 1
COc1ccc(NC(=O)C(NC(C)=O)C(=O)NCc2ccccc2Cl)cc1 (stereo not given) 1
CC(OC(=O)CCc1nc(=O)c2ccccc2n1C)C(=O)NCc1ccc2c(c1)OCO2 (stereo not given) 1.1
CO/N=C(\N)c1ccc([N+](=O)[O-])cc1 1.1
Cc1ccc(CCCOC(=O)C[N+]2(C)CCCCC2)cc1 1
O=C(Cc1ccccc1)Nc1cccc(C(=O)N/N=C/c2ccco2)c1 0.9
Cc1ccc(CSc2nc3[nH]ncc3c(=O)[nH]2)cc1 0.6
COc1ccccc1NC(=O)C[n+]1ccccc1 1
COc1cc(C(=O)N2C(=O)c3cccc(N)c3C2=O)cc(OC)c1OC 1
CCOC(=O)C1CCCN(C(=O)c2cccc(S(=O)(=O)N3CCOCC3)c2)C1 (stereo not given) 1
COc1cccc(NC(=O)C(Sc2nc3ccccc3c(=O)n2CC(C)C)c2ccccc2)c1 (stereo not given) 1
Cc1cs/c(=N\N=C\c2ccc(O)cc2)n1Cc1ccco1 1
